Active and inactive are the calls of the source. The rule behind the calls is not given here.
Legend:
[1] = target: T1, Hepatocyte nuclear factor 4-alpha (Homo sapiens) (UniProt P41235); assay: Agonist activity at human full length HNF4alpha nuclear receptor expressed in human HepG2/C3A cells co-transfected with LexADBD assessed as increase in transcriptional activity at 9.3 uM by beta-galactosidase one hybrid assay relative to control; type: functional, cell-based
T1 sequence (whole entry): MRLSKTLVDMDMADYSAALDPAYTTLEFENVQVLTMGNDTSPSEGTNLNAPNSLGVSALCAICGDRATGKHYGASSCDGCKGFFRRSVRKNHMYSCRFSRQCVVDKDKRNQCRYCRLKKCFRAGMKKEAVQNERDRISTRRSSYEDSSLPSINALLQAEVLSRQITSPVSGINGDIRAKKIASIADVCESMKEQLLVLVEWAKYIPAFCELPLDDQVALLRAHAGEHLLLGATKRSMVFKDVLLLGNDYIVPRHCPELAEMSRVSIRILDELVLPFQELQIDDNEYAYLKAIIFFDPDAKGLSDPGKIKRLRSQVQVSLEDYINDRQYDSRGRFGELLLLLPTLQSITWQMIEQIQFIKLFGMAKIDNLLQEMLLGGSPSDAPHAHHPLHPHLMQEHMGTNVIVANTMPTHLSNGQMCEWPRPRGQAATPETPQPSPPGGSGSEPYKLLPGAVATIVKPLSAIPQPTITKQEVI

[2] = target: T2, Hepatocyte nuclear factor 4-alpha (Homo sapiens, UniProt P41235); assay: Agonist activity at human full length HNF4alpha nuclear receptor expressed in human HepG2/C3A cells co-transfected with LexADBD assessed as increase in transcriptional activity after 16 hrs by beta-galactosidase one hybrid assay; type: functional, cell-based
T2 sequence (P41235 whole entry): T1 sequence (whole entry)
Method in brief: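 Yeast one-hybrid with LexA DNA-binding domain fusions of HNF4α (full length, AF-1-deleted, or LBD lacking F domain). Increasing compound concentrations applied to yeast for 16 h, then β-galactosidase assay. EC50 taken from the dose–response curves.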

[3] = Cytotoxicity against human HepG2/C3A cells after 48 hrs by MTT assay; type: functional, cell-based
HepG2/C3A [4] = assay: Enhancement of beta-galactosidase activity in human HepG2/C3A cells transfected with estrogen receptor assessed as increase in transcriptional activity after 16 hrs; type: functional, cell-based
HepG2/C3A [5] = assay: Enhancement of beta-galactosidase activity in human HepG2/C3A cells transfected with LexACOUP-TFII assessed as increase in transcriptional activity after 16 hrs; type: functional, cell-based
HepG2/C3A [6] = assay: Enhancement of beta-galactosidase activity in human HepG2/C3A cells transfected with Gal4 assessed as increase in transcriptional activity after 16 hrs; type: functional, cell-based
[7] = target: T1, Hepatocyte nuclear factor 4-alpha (Homo sapiens); assay: Agonist activity at human HNF4alpha7 nuclear receptor LBDdetaF expressed in human HepG2/C3A cells co-transfected with LexADBD assessed as increase in transcriptional activity after 16 hrs by beta-galactosidase one hybrid assay; type: functional, cell-based
[8] = target: T1, Hepatocyte nuclear factor 4-alpha (Homo sapiens); assay: Agonist activity at AF1 deleted human HNF4alpha7 nuclear receptor expressed in human HepG2/C3A cells co-transfected with LexADBD assessed as increase in transcriptional activity after 16 hrs by beta-galactosidase one hybrid assay; type: functional, cell-based
[9] = target: T1, Hepatocyte nuclear factor 4-alpha (Homo sapiens); assay: Agonist activity at human full length HNF4alpha nuclear receptor expressed in human HepG2/C3A cells co-transfected with LexADBD assessed as increase in transcriptional activity at 12.5 uM by beta-galactosidase one hybrid assay relative to control; type: functional, cell-based
[10] = target: T1, Hepatocyte nuclear factor 4-alpha (Homo sapiens); assay: Stabilization of thermal denaturation-induced conformational change in human HNF4alpha nuclear receptor ligand binding domain assessed as change in transition temperature by thermofluor assay
Method in brief: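 Human HNF4α LBD (aa 133–368), 6xHis-tagged, expressed in E. coli, purified under denaturing conditions, renatured and TEV-cleaved (apo). Protein at 0.3 mg/mL in 20 mM Tris-Cl pH 8.0, 100 mM NaCl, with 3× molar excess test compound and SYPRO Orange (20× working). Heated 20–90 °C at 1 °C/min. ΔTm = Tm − T0 against a water control; means of 3–6 independent experiments ± SE.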

[11] = target: T1, Hepatocyte nuclear factor 4-alpha (Homo sapiens); assay: Agonist activity at human full length HNF4alpha nuclear receptor expressed in human HepG2/C3A cells co-transfected with LexADBD assessed as increase in transcriptional activity at 6.2 uM by beta-galactosidase one hybrid assay relative to control; type: functional, cell-based
[12] = target: T1, Hepatocyte nuclear factor 4-alpha (Homo sapiens); assay: Agonist activity at human full length HNF4alpha nuclear receptor expressed in human HepG2/C3A cells co-transfected with LexADBD assessed as increase in transcriptional activity at 100 uM by beta-galactosidase one hybrid assay relative to control; type: functional, cell-based
[13] = target: T1, Hepatocyte nuclear factor 4-alpha (Homo sapiens); assay: Activation of HNFalpha transcriptional activity in human […] cells transfected with ApoB-luc assessed as activation of luciferase reporter gene after 24 hrs; type: cell-based
Method in brief: (§1)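 HepG2C3A cells seeded at 6 × 10⁴/well in DMEM, transfected 24 h later (JetPEI) with 800 ng total DNA: 250 ng ApoB-Luc or ApoCIII-Luc reporter, 250 ng β-galactosidase plasmid, HNF4α expression vector. Treated 24 h (DMSO 0.5% control). Luciferase read in lysate supernatant and normalised to β-gal (4-MUG fluorescence, ex 365/em 450 nm). Fold induction vs DMSO. At least three independent experiments, in triplicate.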

[14] = target: T1, Hepatocyte nuclear factor 4-alpha (Homo sapiens); assay: Agonist activity at human full length HNF4alpha nuclear receptor expressed in human HepG2/C3A cells co-transfected with LexADBD assessed as increase in transcriptional activity at 18.7 uM by beta-galactosidase one hybrid assay relative to control; type: functional, cell-based
[15] = target: T1, Hepatocyte nuclear factor 4-alpha (Homo sapiens); assay: Activation of HNFalpha transcriptional activity in human […] cells transfected with ApoCIII-luc assessed as activation of luciferase reporter gene after 24 hrs; type: cell-based; method in brief: as §1

COc1ccc2ccc3oc([N+](=O)[O-])cc3c2c1
fold change (FC) [1]: 7.97 | EC50 [2]: 2330 nM | IC50 [3]: 2280 nM

COc1cc2ccccc2c2cc([N+](=O)[O-])oc12
fold change (FC) [1]: 6.6 | EC50 [2]: 1470 nM | IC50 [3]: 4400 nM | Activity (HepG2/C3A [4]): inactive | Activity (HepG2/C3A [5]): inactive | Activity (HepG2/C3A [6]): inactive

COc1ccc2c(ccc3oc([N+](=O)[O-])cc32)c1
fold change (FC) [1]: 8.05 | EC50 [2]: 2570 nM | IC50 [3]: 2240 nM | Activity [7]: inactive | Activity [8]: inactive

O=[N+]([O-])c1oc2ccc3ccccc3c2c1CCO
EC50 [2]: 1220 nM | IC50 [3]: 2040 nM | fold change (FC) [9]: 4.58

O=[N+]([O-])c1cc2c(ccc3cc(O)ccc32)o1
ΔTm [10]: 0.84 °C | EC50 [2]: 1950 nM | IC50 [3]: 5000 nM | fold change (FC) [11]: 11.1

NC(=O)c1cc2c(ccc3ccccc32)o1
EC50 [2]: > 100000 nM | IC50 [3]: > 5000 nM | fold change (FC) [12]: 2

O=[N+]([O-])c1cc2c(ccc3ccccc32)o1
EC50 [2]: 2090 nM | IC50 [3]: 2510 nM | fold change (FC) [9]: 4.46

Cc1c([N+](=O)[O-])oc2ccc3ccccc3c12
Activity [13]: Dose-dependent effect | EC50 [2]: 1280 nM | IC50 [3]: > 5000 nM | fold change (FC) [14]: 5.51 | Activity [15]: Dose-dependent effect

Source: ChEMBL document CHEMBL1152585, “Identification of small molecule regulators of the nuclear receptor HNF4alpha based on naphthofuran scaffolds” (Bioorg Med Chem, 2009)
